Results reported in ChEMBL document CHEMBL4043182, “On the synthesis of quinone-based BODIPY hybrids: New insights on antitumor activity and mechanism of action in cancer cells” (Bioorg Med Chem Lett, 2017).

Experiments:
PC-3 [1] = assay: Cytotoxicity against human PC3 cells after 24 hrs in presence of GSH-OEt by MTT assay; format: functional, cell-based; details: PC-3, 24 h
Procedure, shortened: (§1)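 24 h MTT exposure (0.04–40.92 µM in 0.1% DMSO), with or without co-treatment with GSH ethyl ester (15 mM) to gauge the ROS contribution. MTT was 0.5 mg/mL for 3 h, with formazan dissolved in DMSO and absorbance at 595 nm expressed as % of control. Triplicate, repeated at least three times.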

PC-3 [2] = assay: Cytotoxicity against human PC3 cells after 24 hrs in absence of GSH-OEt by MTT assay; format: functional, cell-based; details: PC-3, 24 h; procedure, shortened: as §1
L929 [3] = assay: Cytotoxicity against mouse L929 cells after 24 hrs in presence of GSH-OEt by MTT assay; format: cell-based; details: L929, 24 h; procedure, shortened: as §1
SF-295 [4] = assay: Cytotoxicity against human SF295 cells after 24 hrs in absence of GSH-OEt by MTT assay; format: functional, cell-based; details: SF-295, 24 h; procedure, shortened: as §1
L929 [5] = assay: Antiproliferative activity against mouse L929 cells after 72 hrs by MTT assay; format: cell-based; details: L929, 72 h
Procedure, shortened: (§2)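 MTT reduction: cancer lines plated at 0.7×10^5 to 0.3×10^6 cells/well, V79 and L929 fibroblasts at 0.5×10^5 cells/well. Compounds in DMSO (0.1%) were given for 24 h at 0.04–40.92 µM or 72 h at 0.04–8.19 µM. Fresh medium with 0.5 mg/mL MTT was added for 3 h, then formazan was dissolved in DMSO and read at 595 nm as % of control. IC50 came from nonlinear regression with 95% CI. Doxorubicin (0.001–1.06 µM) was the positive control. Triplicate, ≥3 repeats.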

HCT-116 [6] = assay: Antiproliferative activity against human HCT116 cells after 72 hrs by MTT assay; format: functional, cell-based; details: HCT-116, 72 h; procedure, shortened: as §2
PC-3 [7] = assay: Antiproliferative activity against human PC3 cells after 72 hrs by MTT assay; format: functional, cell-based; details: PC-3, 72 h; procedure, shortened: as §2
HCT-116 [8] = assay: Cytotoxicity against human HCT116 cells after 24 hrs in presence of GSH-OEt by MTT assay; format: functional, cell-based; details: HCT-116, 24 h; procedure, shortened: as §1
MDA-MB-435 = assay: Antiproliferative activity against human MDA-MB-435 cells after 72 hrs by MTT assay; format: functional, cell-based; details: MDA-MB-435, 72 h; procedure, shortened: as §2
V79 = assay: Antiproliferative activity against chinese hamster V79 cells after 72 hrs by MTT assay; format: cell-based; details: Cricetulus griseus, V79, 72 h; procedure, shortened: as §2
SW-620 = assay: Antiproliferative activity against human SW620 cells after 72 hrs by MTT assay; format: functional, cell-based; details: SW-620, 72 h; procedure, shortened: as §2
L929 [9] = assay: Cytotoxicity against mouse L929 cells after 24 hrs in absence of GSH-OEt by MTT assay; format: cell-based; details: L929, 24 h; procedure, shortened: as §1
SF-295 [10] = assay: Antiproliferative activity against human SF295 cells after 72 hrs by MTT assay; format: functional, cell-based; details: SF-295, 72 h; procedure, shortened: as §2
HCT-116 [11] = assay: Cytotoxicity against human HCT116 cells after 24 hrs in absence of GSH-OEt by MTT assay; format: functional, cell-based; details: HCT-116, 24 h; procedure, shortened: as §1
SF-295 [12] = assay: Cytotoxicity against human SF295 cells after 24 hrs in presence of GSH-OEt by MTT assay; format: functional, cell-based; details: SF-295, 24 h; procedure, shortened: as §1

IC50 (HCT-116 [6])	IC50 (PC-3 [7])	IC50 (MDA-MB-435)	IC50 (SW-620)	SMILES	IC50 (PC-3 [1])	IC50 (PC-3 [2])	IC50 (L929 [3])	IC50 (SF-295 [4])	IC50 (L929 [5])	IC50 (HCT-116 [8])	IC50 (V79)	IC50 (L929 [9])	IC50 (SF-295 [10])	IC50 (HCT-116 [11])	IC50 (SF-295 [12])
> 7.83 µM	> 7.83 µM	> 7.83 µM	> 7.83 µM	CC1(C)CC(n2cc(CNc3ccc4n3[B-](F)(F)[N+]3=C(Cl)C=CC3=C4c3ccccc3)nn2)C2=C(O1)C(=O)c1ccccc1C2=O (stereo not given)	> 40 µM	> 40 µM	> 40 µM	> 40 µM	> 7.83 µM	> 40 µM	> 7.83 µM	> 40 µM	> 7.83 µM	> 40 µM	> 40 µM
> 8.19 µM	> 8.19 µM	> 8.19 µM	> 8.19 µM	O=C1C2=C(OC(Cn3cc(CNc4ccc5n4[B-](F)(F)[N+]4=C(Cl)C=CC4=C5c4ccccc4)nn3)C2)C(=O)c2ccccc21 (stereo not given)	> 40 µM	> 40 µM	> 40 µM	> 40 µM	> 8.19 µM	> 40 µM	> 8.19 µM	> 40 µM	> 8.19 µM	> 40 µM	> 40 µM
